Source: PubChem
An excerpt weighted towards active compounds, which were near 2.2% of everything screened.
HIV Env fusion: HIV envelope-mediated fusion inhibition | HeLa-JRFL Env/CEM21 cell fusion, luciferase | inhibition, % at 12.3 µM | 360,000 compounds, 1.1% hits;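 active = mean replicate inhibition score of at least 50 and every replicate individually at or above 50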;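 also: 0% = plate neutral controls and 100% = maraviroc near 300 nM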
GalR3 antag: human GalR3 antagonism. O60755. HEK293 GalR3-CNG cAMP membrane potential fluorescence; galR3 body fused to GalR1 C-terminus. inhibition, % at 3 µM. 360,000 compounds, 0.44% hits;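 active = inhibition above the screen-wide average plus 3 SD, cut at about 13% in these data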;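 also: forskolin and galanin both at EC90 stimulate the cells; cAMP rise reported by CNG channel membrane potential dye signal; 0% = forskolin plus galanin with DMSO and 100% = forskolin alone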
Target sequence (O60755 1-299 limits assumed): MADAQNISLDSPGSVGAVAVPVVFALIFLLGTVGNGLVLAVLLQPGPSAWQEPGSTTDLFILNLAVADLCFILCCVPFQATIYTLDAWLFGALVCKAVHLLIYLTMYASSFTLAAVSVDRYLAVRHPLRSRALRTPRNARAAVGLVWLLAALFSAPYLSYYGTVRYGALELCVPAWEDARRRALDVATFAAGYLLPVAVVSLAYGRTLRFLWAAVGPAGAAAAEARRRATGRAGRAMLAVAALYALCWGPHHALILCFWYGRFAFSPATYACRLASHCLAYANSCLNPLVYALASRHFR
V-ATPase pH: regulators of yeast V-ATPase proton transport; S. cerevisiae, pHLuorin cytosolic pH fluorescence; response, % at 10 µM; 350,000 compounds, 0.37% hits; in the data active = response mostly above about 7.3%, no sharp cut-off; inactive = mostly below about 5.4%; also: actives read high
GAA850 FXN act: increases GAA850 frataxin promoter reporter activity | HEK293 lucGAA850 FXN promoter luciferase reporter, 24 h; percent of 10 µM SAHA response | activation, % at 6 µM | 360,000 compounds, 0.56% hits;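 active = activation above the average of all compounds screened plus 3 SD, cutoff fixed separately per campaign, cut at about 7.5% in these data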;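 also: 0% = DMSO wells and 100% = 10 µM SAHA wells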
NR2E3 ag-1: activates human NR2E3 receptor; 360,000 compounds, 0.35% hits; CHO-S Gal4-NCOR/VP16-NR2E3 two-hybrid, luciferase; inhibition of corepressor binding, % at 3.98 µM;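 active = inhibition above the mean of all tested compounds plus 3 SD, cut at about 70% in these data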;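 also: 0% = DMSO with NR2E3 transfected cells and 100% = cells lacking NR2E3 construct; higher means lower luciferase signal from less NR2E3 corepressor binding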
NR2E3 ag-2: NR2E3 (human) agonism. Q9Y5X4. 320,000 compounds, 0.12% hits. AID 2300. GST-NR2E3/biotin-RetCOR TR-FRET, 1536-well. inhibition of corepressor binding, % at 4.78 µM;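 active = percent inhibition above the cutoff of mean plus 3 SD of all tested compounds, set per screening campaign, cut at about 20% in these data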;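 also: 0% = DMSO wells and 100% = biotin wells as full block of FRET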
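Format: 1536-well format; test system: GST-NR2E3 and biotin-RetCOR proteins; read-out basis: percent inhibition of TR-FRET ratio; timing: 5 h incubation at 4 °C; detection: time-resolved FRET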
V-ATPase pH SP: regulators of yeast V-ATPase proton transport; shares compounds with V-ATPase pH; S. cerevisiae pHLuorin cytosolic pH; response, % at 10 µM; 980 compounds, 2% hits; in the data active = response above about 24%;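 also: plate controls were vehicle wells for no effect and positive control wells for full effect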
GAA30 FXN cntr: GAA30 FXN promoter activation counter-screen. HEK293 lucGAA30 FXN promoter luciferase, 24 h; DMSO = 0%, 5 µM ipriflavone = 100%. AID 588350. shares compounds with GAA850 FXN act. activation, % at 6 µM. 1,900 compounds, 66% hits;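 active = mean activation above the mean of solvent-only control wells plus 3 SD, cut at about 22% in these data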;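 also: counterscreen of GAA850 promoter hits where activity marks nonselective or luminescence artifacts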
GAA850 confirm: GAA850 FXN promoter activation confirmation; activation, % at 6 µM; 1,900 compounds, 86% hits; HEK293 lucGAA850 FXN promoter luciferase reporter, 24 h; 100% = activation by SAHA; shares compounds with GAA850 FXN act;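 active = mean activation above a set limit taken from the primary screen, cut at about 8% in these data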;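 also: 0% = DMSO wells and 100% = 10 µM SAHA wells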
NR2E3 ag conf: NR2E3 agonism confirmed in two-hybrid assay; shares compounds with NR2E3 ag-1; CHO-S mammalian two-hybrid NR2E3-NCOR, luciferase luminescence; inhibition, % at 3.98 µM; 2,300 compounds, 51% hits; AID 624378;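 active = average inhibition above a cutoff equal to the mean inhibition of all tested compounds plus one SD, cut at about 70% in these data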;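 also: 0% = DMSO in NR2E3 cells and 100% = DMSO in cells lacking NR2E3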
VP16 counter: reduces GAL4-VP16 reporter signal in NR2E3 counterscreen; shares compounds with NR2E3 ag-1; CHO-S GAL4-VP16 luciferase reporter, luminescence; inhibition, % at 3.98 µM; 2,300 compounds, 29% hits;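 active = mean inhibition above a cutoff equal to the average over all tested compounds plus one standard deviation, cut at about 70% in these data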;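 also: luciferase from a UAS reporter driven by GAL4-VP16 transactivation; 0% = DMSO with VP16-transfected cells and 100% = DMSO with cells lacking VP16; higher means less reporter light so more repression of VP16 activity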
* = called active by the depositor; x = not tested or not shown; [ ] = dose if it differs, or a comment.

SMILES	HIV Env fusion	GalR3 antag	V-ATPase pH	GAA850 FXN act	NR2E3 ag-1	NR2E3 ag-2	V-ATPase pH SP	GAA30 FXN cntr	GAA850 confirm	others
C=C[C@@]1(C)CC(=O)[C@]2(O)[C@@]3(C)[C@@H](O)CCC(C)(C)[C@@H]3[C@H](O)[C@H](OC(C)=O)[C@@]2(C)O1	x	x	0.7	16.4*	34.7	-0.8	x	17.7	15.1*
Cc1nc(NC(=O)c2c(-c3ccccc3Cl)noc2C)sc1C	-10.5	-3.8	12.9*	-2.3	79.0*	-2.3	3.6	x	x	NR2E3 ag conf=80.0*;VP16 counter=17.9
CCN(CC)c1ccc(S(=O)(=O)N2CCCCC2)cc1NC(=O)CSCc1c(C)noc1C	62.3*	-4.8	10.2*	10.4*	7.2	x	-3.5	21.1	22.2*
c1ccc(OCCCn2nnc(-c3ccc(N4CCOCC4)cc3)n2)cc1	x	1.5	1.9	8.6*	-20.7	2.6	x	19.9	8.6*
O=c1c2ccccc2sn1-c1ccc(Cl)cc1	22.2	-6.1	0.4	-2.6	54.9	x	-22.7	x	x	NR2E3 ag conf=-47.1;VP16 counter=-122.4
CCOC(=O)N=Nc1c2ccccc2c2nc3no[nH]c3nc12	76.1*	-8.4	21.8*	-9.5	88.9*	x	117.8*	x	x	NR2E3 ag conf=99.2*;VP16 counter=99.6*
COc1ccc(CNS(=O)(=O)c2ccc3c(c2)CCN3C(=O)C2CC2)cc1	20.9	-0.6	8.4	0.5	49.2	1.2	x	x	x	NR2E3 ag conf=58.1;VP16 counter=48.1
N#Cc1ccccc1Cn1c(=O)n(Cc2ccc(C(=O)NCc3ccco3)cc2)c(=O)c2sccc21	43.4	4.6	-2.3	11.8*	12.6	1.6	x	22.5*	7.8*
COc1ccc(Cl)cc1Cn1c(C)c(C(=O)N(C)Cc2ccc(F)cc2)sc1=O	-11.8	-0.6	x	-3.6	39.3	x	x	x	x
CC(C)NC(=O)Nc1cccc2c1O[C@H](CN(C)C)[C@H](C)CN([C@@H](C)CO)C2=O	23.5[16.7 µM]	x	x	x	x	x	x	x	x
O=C1OC[C@H](Cc2ccc3c(c2)OCO3)/C1=C\c1ccc2c(c1)OCO2	x	x	-1.9	-2.5	52.2	-0.1	x	x	x	NR2E3 ag conf=36.1;VP16 counter=40.3
CC(Nc1cc(N2CCNCC2)ccc1[N+](=O)[O-])c1ccccc1 (stereo not drawn)	-52.2	-10.2	-4.5	8.5*	4.7	-2.4	x	12.5	7.4
CO[C@@H]1CN(C)C(=O)c2cc(NS(=O)(=O)c3cn(C)cn3)ccc2OC[C@@H](C)N(CC2CC2)C[C@H]1C	-6.5[16.7 µM]	x	x	x	x	x	x	x	x
COCCNC(=O)NC1(C(F)(F)F)Oc2ccc(Cl)cc2O1 (stereo not drawn)	-140.7	-5.7	x	14.9*	4.9	0.9	x	16.5	10.9*
COc1cc(C)c(S(=O)(=O)N2CCN=C2c2ccccc2)cc1C	0.0	-3.7	2.8	0.0	4.8	3.6	x	x	x
C=C[C@@H]1c2cc(C)ccc2N(S(=O)(=O)c2ccc(C)cc2)[C@H](c2ccccc2)C1(C#N)C#N	27.9	-2.4	5.9	0.4	0.3	4.6	x	x	x
O=C(CCC(=O)c1ccc(F)cc1)NCc1ccccc1C(F)(F)F	5.5	-7.3	3.4	1.0	-12.0	-1.4	-0.9	x	x
COc1ccccc1NC(=O)c1ccccc1S(=O)(=O)c1ccccc1[N+](=O)[O-]	2.1	-0.6	10.8*	0.0	23.6	1.2	6.2	x	x
O=C(N/N=C/c1ccc(OC(F)F)cc1OC(F)F)c1ccc(Br)cc1	-8.1	-4.0	0.6	0.2	-24.1	-1.2	x	x	x
Clc1ccc2nc(C3CCN(Cc4nnnn4C4CCCCC4)CC3)[nH]c2c1	35.9	-3.8	5.4	-0.6	13.8	-0.3	x	x	x
CC[C@@H]1CC=C[C@H]2[C@H]1C(=O)N(Cc1ccccc1)[C@H]2c1ccoc1	x	x	-2.6	3.6	-19.1	-1.7	x	x	x
O=C(NC1CCCCC1)c1c(O)nc2sccn2c1=O	-19.4	-4.3	12.5*	2.8	-12.9	-0.6	28.1*	x	x
